# Experimental data as given in article PMC10786778 (Diabetes Therapy, 2023).
# “Also recorded” adds a separate entry of the source. Read-outs that look alike come from different tables or passages of the source.
# Tests used:
# QT interval [1] = conditions: cited from earlier work
# Safety and tolerability = type: in vivo, human
# Outline: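 Safety in 48 T2DM patients given placebo or 10/25/50 mg tablets orally every 2 weeks for 12 weeks, then 2 weeks of safety follow-up. Monitoring covered adverse events, physical examination, blood and urine routine, biochemistry, amylase and lipase, vital signs, 12-lead ECG and hypoglycemic events. ADR incidence was tabulated per dose group and graded by severity.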
# [2] = mass balance study; ref CTR20201559; cited from earlier work
# C-peptide = assay: Serum C-peptide level; type: in vivo, human
# Outline: (§1)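 48 Chinese adults with T2DM, untreated with hypoglycemic agents for 3 months, randomized double-blind to placebo or 10, 25 or 50 mg oral tablets. Dosing was once every 2 weeks for 12 weeks (six doses), with 240.0 mL water, fasted on days 1 and 29. Values were measured by each site's standard procedure, compared with baseline or placebo, and summarized descriptively (mean, SD, median, range).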
# HbA1c = HbA1c change in T2DM patients; type: in vivo, human
# Outline: as §1
# [3] = Plasma pharmacokinetics of HSK7653 after first and last oral dose; type: in vivo, human
# QT interval [4] = assay: Plasma concentration QT analysis of single dose in healthy subjects; type: in vivo, human; conditions: dose of 25 mg or less every two weeks
# glucagon = assay: Plasma glucagon level; type: in vivo, human
# [5] = test system: glycosylated albumin (GA); assay: Glycated albumin; type: in vivo, human
# Outline: as §1
# fasting plasma glucose = assay: Fasting plasma glucose in T2DM patients; type: in vivo, human
# Outline: as §1
# [6] = day 85, 50 mg, among 11 subjects
compound,measurement,setting,value
N[C@@H](CC(=O)N1CCn2c(nnc2C(F)(F)F)C1)Cc1cc(F)c(F)cc1F [sitagliptin],effect on QTc interval,QT interval [1]; clinical dose 100 mg,does not correlate with an increase in QTc interval
same,effect on QT interval,"QT interval [1]; super-therapeutic dose of 800 mg, clinical significance not significant",the QT interval is prolonged
Cc1cc(N2CCN([C@@H]3CN[C@H](C(=O)N4CCSC4)C3)CC2)n(-c2ccccc2)n1 [Teneligliptin],effect on QT interval,QT interval [1]; only at 4 times the normal dose (160.0 mg/day),significantly prolonged the QT interval
"CS(=O)(=O)n1cc2c(n1)CN([C@@H]1C[C@H](N)[C@@H](c3cc(F)ccc3F)O[C@@H]1C(F)(F)F)C2 [HSK7653, (2R,3S,5R,6S)-2-(2,5-difluorophenyl)-5-[2-(methylsulfonyl)-2,6-dihydropyrrolo[3,4-c]pyrazol-5(4H)-yl]-6-(trifluoromethyl)-tetrahydro-2H-pyran-3-amine]",incidence of ADR,Safety and tolerability; 10 mg dose group,33.3%
same,incidence of TEAEs,Safety and tolerability; 10 mg dose group,58.3%
same,incidence of ADR,Safety and tolerability; 25 mg dose group,58.3%
same,incidence of TEAEs,Safety and tolerability; 25 mg dose group,91.7%
same,incidence of ADR,Safety and tolerability; 50 mg dose group,75.0%
same,incidence of TEAEs,Safety and tolerability; 50 mg dose group,83.3%
same,serious adverse events,Safety and tolerability; 10–50 mg once every two weeks,no serious adverse events
same,ADR incidence: anemia,Safety and tolerability; HSK7653 dose group total,5.6%
same,ADR incidence: decreased T wave amplitude of ECG,Safety and tolerability; HSK7653 dose group total,5.6%
same,ADR incidence: dizziness,Safety and tolerability; HSK7653 dose group total,2.8%
same,ADR incidence: dyspepsia,Safety and tolerability; HSK7653 dose group total,11.1%
same,ADR incidence: electrocardiogram T wave abnormal,Safety and tolerability; HSK7653 dose group total,8.3%
same,ADR incidence: hyperbilirubinemia,Safety and tolerability; HSK7653 dose group total,5.6%
same,ADR incidence: hyperlipidemia,Safety and tolerability; HSK7653 dose group total,8.3%
same,ADR incidence: hypertriglyceridemia,Safety and tolerability; HSK7653 dose group total,11.1%
same,ADR incidence: increased blood bilirubin,Safety and tolerability; HSK7653 dose group total,5.6%
same,ADR incidence: positive urine red blood cells,Safety and tolerability; HSK7653 dose group total,5.6%
same,ADR incidence: upper respiratory tract infection,Safety and tolerability; HSK7653 dose group total,5.6%
same,ADR incidence: urinary tract infection,Safety and tolerability; HSK7653 dose group total,8.3%
same,ADR incidence: white blood cells urine positive,Safety and tolerability; HSK7653 dose group total,8.3%
same,ADR incidence: prolonged QT interval of ECG,Safety and tolerability; HSK7653 dose group total (4/36),11.1%
same,tolerability,"Safety and tolerability; doses of 10–50 mg, Chinese T2DM subjects",well tolerated and safe
same,fecal excretion,[2],7.4%
same,"hepatic metabolism, metabolites in feces",[2],5.7%
same,"hepatic metabolism, metabolites in urine",[2],9.7%
same,renal excretion,[2],68.1%
same,level of C-peptide with increasing treatment time,C-peptide; 10 mg dose group,gradually increased to a similar level as the placebo group
same,level of C-peptide compared with the placebo group,C-peptide; 25 and 50 mg dose groups,no significant change
same,"HbA1c, Mean ± SD","HbA1c; Day 43, 10 mg",7.7 ± 0.4
same,"HbA1c, Mean ± SD","HbA1c; Day 43, 25 mg",7.5 ± 0.6
same,"HbA1c, Mean ± SD","HbA1c; Day 43, 50 mg",8.3 ± 1.0
same,"HbA1c, Mean ± SD","HbA1c; Day 85, 10 mg",7.3 ± 0.3
same,"HbA1c, Mean ± SD","HbA1c; Day 85, 25 mg",7.4 ± 0.7
same,"HbA1c, Mean ± SD","HbA1c; Day 85, 50 mg",8.4 ± 1.1
same,subjects with HbA1c decreased significantly,HbA1c; [6],5 subjects
same,subjects with HbA1c increased compared with baseline,HbA1c; [6],6 subjects
same,accumulation in vivo,[3]; 10–50 mg every two weeks,not accumulated in vivo; also recorded: did not accumulated in body
same,mean Rac_AUC,[3]; 10–50 mg every two weeks,1.0–1.1
same,mean Rac_Cmax,[3]; 10–50 mg every two weeks,0.9–1.0
same,Tmax,"[3]; human, plasma, oral, 10 mg, Tmax, median (min, max), multiple (last dose)",1 h
same,Cmax,"[3]; human, plasma, oral, 25 mg, Cmax, mean ± SD (CV%), multiple (last dose)",411 ng/mL
same,Tmax,"[3]; human, plasma, oral, 25 mg, Tmax, median (min, max), single (first dose)",2 h
same,Vd/F,"[3]; human, plasma, po",61.1 to 81.9 L
same,half-life,"[3]; human, plasma, po",64 to 87 h
same,Tmax,"[3]; human, plasma, po, median Tmax, dose range 10–50 mg",1 to 3 h
same,risk of prolongation of QT interval,QT interval [4],no significant risk of prolongation of QT interval
same,glucagon level with increasing treatment time,"glucagon; 10 mg dose group, 90–180 min after meal",gradually decreased to below the level of the placebo group
same,glucagon level compared with the placebo group,"glucagon; 25 and 50 mg dose groups, during treatment",lower than the placebo group during treatment
same,GA level lower than the baseline by,"[5]; day 43, 10 mg",2.3%
same,mean GA value,"[5]; day 43, 10 mg",21.2%
same,GA level lower than the baseline by,"[5]; day 43, 25 mg",0.8%
same,mean GA value,"[5]; day 43, 25 mg",21.0%
same,GA level higher than the baseline by,"[5]; day 43, 50 mg",0.4%
same,mean GA value,"[5]; day 43, 50 mg",23.6%
same,mean GA value,"[5]; day 85, 10 mg",20.0%
same,mean GA value,"[5]; day 85, 25 mg",20.5%
same,mean GA value,"[5]; day 85, 50 mg",24.2%
same,fasting blood glucose lower than baseline by,"fasting plasma glucose; day 43, 10 mg",0.7 mmol/L
same,mean fasting blood glucose,"fasting plasma glucose; day 43, 10 mg",9.2 mmol/L
same,fasting blood glucose lower than baseline by,"fasting plasma glucose; day 43, 25 mg",0.5 mmol/L
same,mean fasting blood glucose,"fasting plasma glucose; day 43, 25 mg",8.1 mmol/L
same,fasting blood glucose increased from baseline by,"fasting plasma glucose; day 43, 50 mg",0.8 mmol/L
same,fasting blood glucose decreased compared with the baseline by,"fasting plasma glucose; day 85, 10 mg",0.7 mmol/L
same,mean fasting blood glucose,"fasting plasma glucose; day 85, 10 mg",9.2 mmol/L
same,fasting blood glucose decreased compared with the baseline by,"fasting plasma glucose; day 85, 25 mg",0.2 mmol/L
same,mean fasting blood glucose,"fasting plasma glucose; day 85, 25 mg",8.5 mmol/L
CC#CCn1c(N2CCC[C@@H](N)C2)nc2c1c(=O)n(Cc1nc(C)c3ccccc3n1)c(=O)n2C [linagliptin],effect on QTc interval,"QT interval [1]; doses of 5 and 100 mg, compared with placebo",did not increase the QTc interval
